Among the data in PubChem BioAssay are viability, differential viability (reversal) and inhibition values, retold here.

Test [1] can be described thus: reduced viability of SK-BR-3 breast cancer cells – cell-based, 24 h, human, pilot screen (AID 572;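 active = viability at or below 10% of carrier control in both of two separate runs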;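 note: compound exposure lasted between 18 and 24 h rather than exactly 24 h; 100% = carrier-treated control wells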). To be noted: SK-BR-3 viability, CellTiter-Glo luminescence, at 10 µM, stronger effect = lower value.
Test [2] can be described thus: HUVEC growth inhibition – cell-based, human, primary screen (AID 575).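 Note: 100% = median of untreated cell wells with 0.1% DMSO on each plate.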 Conditions: HUVEC proliferation, CellTiter-Glo luminescence, 72 h; at 10 µM; stronger effect = lower value. The method in brief:
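Timing: 72 h treatment at 37 °C; material: HUVEC primary cells; technique: CellTiter-Glo luminescence measuring cellular ATP; controls: vehicle and MePR control wells; measure: percent of median DMSO-control luminescence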
(ATP-based viability assays read luminescence as a measure of living cells.)

A short description of test [3]: H69AR cell proliferation blockers – human, duplicate replicates, primary screen (AID 580;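 active = viability at or under a set limit in both replicates, limit being median viability minus 3 SD, cut at about 48% in these data, passing the limit was not always enough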;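 note: 100% = mean luminescence of untreated wells and 0% = no signal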). To be noted: H69AR lung tumor cells viability, ATP luminescence, 72 h; at 10 µM; stronger effect = lower value.
Test [4] can be described thus: MRP1 drug-resistance reversers in H69AR cells – cell-based, doxorubicin co-treatment, pilot screen (AID 601;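 active = viability loss from added drug above about 55%, and viability with drug at most 40%, in both replicates, limit read from the data, passing the limit was not always enough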). To be noted: CellTiter-Glo, 72 h, at 10 µM; for differential viability (reversal): stronger effect = higher value.
Test [5] can be described thus: yeast transport mutant growth inhibition pilot in 384-well plates, post-Golgi transport modulator project (AID 636; in the data active = inhibition above about 31%). Conditions: absorbance 615 nm, about 18 h, stronger effect = higher value.
The nature of test [6]: growth suppression of yeast trafficking mutant, preliminary HTS, modulators of trafficking downstream of Golgi apparatus project, 1536-format plate, OD 615 nm (AID 637; in the data active = inhibition above about 30%). To be noted: yeast transport mutant growth, absorbance 615 nm, 18 h; stronger effect = higher value.
[7] abbreviates: H69AR cells + 2 uM doxorubicin, measured here: viability with 2 uM doxorubicin, stronger effect = lower value.
Where [8] appears, read: H69AR cells, compound alone cytotoxicity.

The source made the active and inactive calls.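 Rule for the calls, unless noted: active = viability at or below 30% in both replicate assays; inconclusive = viability at or below 30% in just one of the two assays; inactive = the rest.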

Regarding `O=C(COc1ccc(S(=O)(=O)NC2CCCCC2)cc1)NCc1ccccn1`, the viability in test [1] was 65% (inactive); in test [2] it was 102% (inactive); in test [3], 85.6% (inactive); in test [4] (setting [7]) it was 88.6%; in test [4] (setting [8]), 85.6%. The differential viability (reversal) in test [4] (H69AR cells + 2 uM doxorubicin) is -3% (inactive). The results for the inhibition in test [5] and in test [6] were -7.26% (inactive) and 2.18% (inactive), respectively.

`Cc1ccc(C(C(=O)NC2CCCCC2)N(C(=O)c2csnn2)C2CCCC2)o1` (stereo not drawn): the viability in test [1] is 108% (inactive); in test [2] it was 101% (inactive); in test [3], 80.4% (inactive); in test [4] (setting [7]) it was 79.4%; in test [4] (setting [8]), 80.4%. In test [4] (H69AR cells + 2 uM doxorubicin), the differential viability (reversal) is 1.01% (inactive). Also, the values for the inhibition in test [5] and in test [6] were -0.65% (inactive) and -2.46% (inactive), respectively.

Consider `CCC1CCCCN1S(=O)(=O)c1ccc(C(=O)Nc2nnc(-c3ccccc3Cl)o2)cc1` (stereo not drawn), for which the viability was 74% (inactive) in test [1]; 13.5% (active) in test [2]; 20.1% (active) in test [3]; 41.8% in test [4] (setting [7]); 20.1% in test [4] (setting [8]). In test [4] (H69AR cells + 2 uM doxorubicin), the differential viability (reversal) is -21.7% (inactive). Moreover, the inhibition in test [5] is -0.13% (inactive); in test [6] it was 11.6% (inactive).

In the case of `NC(=O)OCC(COC(N)=O)c1ccccc1`, the viability in test [1] is 132% (inactive); in test [2], 89.3% (inactive); in test [3], 90.7% (inactive); in test [4] (setting [7]) it was 97.5%; in test [4] (setting [8]), 90.7%. The differential viability (reversal) in test [4] (H69AR cells + 2 uM doxorubicin) was -6.82% (inactive). Besides, the inhibition in test [5] is -0.13% (inactive); in test [6] it was 2% (inactive).

Consider `Cc1cc(Cl)c(S(=O)(=O)Nc2ccc3c(c2)OCCO3)cc1OCC(N)=O`, for which the viability is 78% (inactive) in test [1]; 107% (inactive) in test [2]; 97.2% (inactive) in test [3]; 85.5% in test [4] (setting [7]); 97.2% in test [4] (setting [8]). Moreover, the differential viability (reversal) in test [4] (H69AR cells + 2 uM doxorubicin) was 11.7% (inactive). The inhibition in test [5] is 0.27% (inactive); in test [6], 4.84% (inactive).

In the case of `CCN(CC)S(=O)(=O)c1ccc(NC(=O)Cn2cnc3ccccc3c2=O)cc1`, the viability in test [1] was 87% (inactive); in test [2] it was 85.9% (inactive); in test [3], 93.8% (inactive); in test [4] (setting [7]), 85.8%; in test [4] (setting [8]), 93.8%. Further, the differential viability (reversal) in test [4] (H69AR cells + 2 uM doxorubicin) is 8.02% (inactive). The results for the inhibition in test [5] and in test [6] were 0.96% (inactive) and -1.29% (inactive), respectively.

For `COc1ccc(C/C(O)=C(\C#N)c2nc3ccccc3s2)cc1`, the viability is 86% (inactive) in test [1]; 48.8% (inactive) in test [2]; 83.1% (inactive) in test [3]; 91.3% in test [4] (setting [7]); 83.1% in test [4] (setting [8]). Moreover, the differential viability (reversal) in test [4] (H69AR cells + 2 uM doxorubicin) was -8.21% (inactive). For the same compound, the inhibition is -2.93% (inactive) in test [5] and 0.36% (inactive) in test [6].

Take `O=C(Nc1nc(-c2ccccc2)cs1)C1CCCO1` (stereo not drawn): the viability in test [1] is 91% (inactive); in test [2] it was 101% (inactive); in test [3], 94.2% (inactive); in test [4] (setting [7]), 83.3%; in test [4] (setting [8]), 94.2%. For the same compound, the differential viability (reversal) in test [4] (H69AR cells + 2 uM doxorubicin) was 10.9% (inactive). The results for the inhibition in test [5] and in test [6] were -4.4% (inactive) and -2.18% (inactive), respectively.

`NC(N)=Nc1nc(CSCC/C(N)=N/S(N)(=O)=O)cs1`: the viability is 89% (inactive) in test [1]; 98.5% (inactive) in test [2]; 95.8% (inactive) in test [3]; 104% in test [4] (setting [7]); 95.8% in test [4] (setting [8]). Besides, the differential viability (reversal) in test [4] (H69AR cells + 2 uM doxorubicin) is -8.47% (inactive). The values for the inhibition in test [5] and in test [6] were 3.9% (inactive) and 5.33% (inactive), respectively.

`CC(C)(C#N)Nn1cnnc1`: the viability in test [1] is 135% (inactive); in test [2], 104% (inactive); in test [3], 85.9% (inactive); in test [4] (setting [7]), 90.7%; in test [4] (setting [8]), 85.9%. In addition, the differential viability (reversal) in test [4] (H69AR cells + 2 uM doxorubicin) is -4.76% (inactive). The values for the inhibition in test [5] and in test [6] were -4.73% (inactive) and 4.18% (inactive), respectively.

Turning to `c1cnc(NCCNc2ncccn2)nc1`, the viability in test [1] is 98% (inactive); in test [2], 112% (inactive); in test [3], 99.8% (inactive); in test [4] (setting [7]), 89%; in test [4] (setting [8]) it was 99.8%. The differential viability (reversal) in test [4] (H69AR cells + 2 uM doxorubicin) is 10.7% (inactive). Moreover, the inhibition was -8.4% (inactive) in test [5] and -3.82% (inactive) in test [6].

By viability is commonly meant a read-out of living cells in per cent, often relative to untreated cells. The inhibition is the drop in the measured response relative to a control, in per cent.
